Reference: PMC2872052 (Peptides, 2010)
Where a SMILES comes first, the peptide text is derived from it. [ ]: non-standard residue; d: D form.

Target: wild type rat secretin receptor (Rattus norvegicus, UniProt P23811)
Assay: cAMP responses in secretin receptor-bearing CHO-SecR cells
Type: cell-based
Conditions: for agonist (biological) activity at the secretin receptor, in words: cAMP responses in CHO-SecR cells, relative to maximal response to secretin
Procedure, shortened: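 CHO cells stably expressing wild-type rat secretin receptor, grown 48 h at ~8,000 cells/well, washed twice in PBS, then stimulated 30 min at 37 °C with increasing test-compound concentrations in Krebs-Ringers/HEPES pH 7.4 with 0.2% BSA, 0.1% bacitracin and 1 mM IBMX. Lysis in 6% ice-cold perchloric acid, neutralised to pH 6, cAMP by LANCE. Normalised to maximal secretin response; three experiments in duplicate.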

Chain of wild type rat secretin receptor (P23811 26-449): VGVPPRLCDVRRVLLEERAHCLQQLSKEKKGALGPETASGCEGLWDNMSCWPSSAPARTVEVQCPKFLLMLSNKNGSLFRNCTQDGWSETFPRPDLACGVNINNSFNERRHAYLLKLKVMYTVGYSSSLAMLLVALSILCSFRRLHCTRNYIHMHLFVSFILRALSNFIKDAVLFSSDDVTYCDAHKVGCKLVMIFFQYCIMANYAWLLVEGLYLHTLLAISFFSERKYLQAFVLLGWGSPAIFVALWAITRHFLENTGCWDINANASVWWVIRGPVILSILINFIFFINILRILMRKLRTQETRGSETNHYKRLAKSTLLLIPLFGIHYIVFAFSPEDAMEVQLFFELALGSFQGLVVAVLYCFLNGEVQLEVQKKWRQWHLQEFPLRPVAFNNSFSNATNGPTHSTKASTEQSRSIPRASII

EC50 [µM]	agonist (biological) activity at the secretin receptor, in words	Structure (SMILES)
11.7 ± 3		O=C(O)C[C@@H]1NC(=O)[C@H](Cc2c[nH]c3ccccc23)NC(=O)[C@H](CC(=O)O)NC(=O)[C@H](Cc2c[nH]c3ccccc23)NC(=O)[C@@H](CC(=O)O)NC(=O)[C@H](Cc2c[nH]c3ccccc23)NC1=O [c[WDWDWd]] (cyclo(DWDW[dD]W))
23 ± 5.3	full agonist activity	C[C@@H]1NC(=O)[C@H](C)NC(=O)[C@@H](C)NC(=O)[C@H](C)NC(=O)[C@H](CC(=O)O)NC(=O)[C@H](Cc2c[nH]c3ccccc23)NC1=O [c[AAWDAa]] (cyclo(AAWDA[dA]))
21 ± 4.2	full agonist activity	C[C@@H]1NC(=O)[C@H](C)NC(=O)[C@H](CC(=O)O)NC(=O)[C@H](Cc2c[nH]c3ccccc23)NC(=O)[C@H](C)NC(=O)[C@@H](C)NC1=O [c[AWDAAa]] (cyclo(AA[dA]AWD))
